697 NFkB inh: lowers PMA/ionomycin-induced NF-kB signal in 697 B cells; 697 B-cell NF-kB luciferase reporter, 16 h; inhibition, % at 4 µM; 330,000 compounds, 0.33% hits; AID 435022; in the data active = inhibition above about 35%
NR2E3 ag-1: agonists of human nuclear receptor NR2E3; Q9Y5X4; GST-NR2E3/biotin-RetCOR TR-FRET, 1536-well; inhibition of corepressor binding, % at 4.78 µM; 320,000 compounds, 0.12% hits; AID 2300;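 active = percent inhibition above the cutoff of mean plus 3 SD of all tested compounds, set per screening campaign, cut at about 20% in these data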;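 also: 0% = DMSO wells and 100% = biotin wells as full block of FRET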
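System: GST-tagged NR2E3 plus biotinylated RetCOR corepressor; Amount: 1.35 nM GST-tagged NR2E3 final; Dosing: single nominal compound dose of 4.8 µM; Schedule: 5 h incubation at 4 °C; Technique: TR-FRET with europium anti-GST and streptavidin-D2, 340 nm excitation; Controls: biotin wells as high control, 0.6% DMSO wells as low control.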
Jurkat NFkB inh: inhibitors of the PMA/ionomycin-induced NF-kB reporter in Jurkat cells. 330,000 compounds, 0.53% hits. inhibition, % at 4 µM. PMA/ionomycin-induced NF-kB luciferase reporter, luminescence; in the data active = inhibition above about 50%
NR2E3 ag-2: activates human NR2E3 receptor; CHO-S Gal4-NCOR/VP16-NR2E3 two-hybrid, luciferase; inhibition of corepressor binding, % at 3.98 µM; 360,000 compounds, 0.35% hits; AID 602229;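 active = inhibition above the mean of all tested compounds plus 3 SD, cut at about 70% in these data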;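 also: 0% = DMSO with NR2E3 transfected cells and 100% = cells lacking NR2E3 construct; higher means lower luciferase signal from less NR2E3 corepressor binding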
JMJD2C inh: inhibitors of human GASC-1 (JMJD2C) demethylase; GST-JMJD2C(1-420) H3K9me3 demethylation, DELFIA europium; 330,000 compounds, 0.069% hits; AID 2099; Q9H3R0; inhibition, % at 2.35 µM;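 active = more than half of a compound's replicate wells show inhibition beyond 50%, single wells judged on their own value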;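 also: signal counts dimethyl H3K9 product captured on neutravidin plate; 0% = median of DMSO wells and 100% = 0.3 times that DMSO median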
Target sequence (Q9H3R0 1-420 limits assumed): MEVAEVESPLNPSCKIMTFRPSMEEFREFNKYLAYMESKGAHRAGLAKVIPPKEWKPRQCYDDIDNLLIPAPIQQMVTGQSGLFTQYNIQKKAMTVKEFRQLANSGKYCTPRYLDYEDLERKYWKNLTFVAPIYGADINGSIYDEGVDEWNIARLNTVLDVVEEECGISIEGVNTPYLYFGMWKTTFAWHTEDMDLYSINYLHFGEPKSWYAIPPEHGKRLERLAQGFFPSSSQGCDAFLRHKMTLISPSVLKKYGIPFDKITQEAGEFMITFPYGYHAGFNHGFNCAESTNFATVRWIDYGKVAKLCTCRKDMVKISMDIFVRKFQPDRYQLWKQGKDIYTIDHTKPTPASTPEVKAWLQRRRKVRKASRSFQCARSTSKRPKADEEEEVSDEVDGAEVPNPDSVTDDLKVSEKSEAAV
GalR3 antag: human GalR3 antagonism; O60755; HEK293 GalR3-CNG cAMP membrane potential fluorescence; galR3 body fused to GalR1 C-terminus; inhibition, % at 3 µM; 360,000 compounds, 0.44% hits;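 active = inhibition above the screen-wide average plus 3 SD, cut at about 13% in these data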;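 also: forskolin and galanin both at EC90 stimulate the cells; cAMP rise reported by CNG channel membrane potential dye signal; 0% = forskolin plus galanin with DMSO and 100% = forskolin alone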
NR2E3 ag conf: NR2E3 agonism confirmed in two-hybrid assay; shares compounds with NR2E3 ag-2; CHO-S mammalian two-hybrid NR2E3-NCOR, luciferase luminescence; inhibition, % at 3.98 µM; 2,300 compounds, 51% hits; AID 624378;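 active = average inhibition above a cutoff equal to the mean inhibition of all tested compounds plus one SD, cut at about 70% in these data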;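 also: 0% = DMSO in NR2E3 cells and 100% = DMSO in cells lacking NR2E3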
VP16 counter: reduces GAL4-VP16 reporter signal in NR2E3 counterscreen; shares compounds with NR2E3 ag-2; CHO-S GAL4-VP16 luciferase reporter, luminescence; inhibition, % at 3.98 µM; 2,300 compounds, 29% hits; AID 624379;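 active = mean inhibition above a cutoff equal to the average over all tested compounds plus one standard deviation, cut at about 70% in these data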;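 also: luciferase from a UAS reporter driven by GAL4-VP16 transactivation; 0% = DMSO with VP16-transfected cells and 100% = DMSO with cells lacking VP16; higher means less reporter light so more repression of VP16 activity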
GalR3 antag conf: GalR3 (human) antagonism, confirmation; shares compounds with GalR3 antag; HEK293 GalR3 CNG cAMP biosensor, membrane potential fluorescence; galR3 fused to GalR1 carboxy tail; challenged with forskolin and galanin at EC90; inhibition, % at 3 µM; 1,600 compounds, 59% hits;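 active = inhibition above the primary screen's cutoff, the mean inhibition of all screened compounds plus 3 SD, cut at about 13% in these data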;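 also: 0% = forskolin plus galanin and 100% = forskolin alone with DMSO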
HEK-CNG parental: counter-screen for GalR3 antagonists: nonspecific agonists in parental HEK-CNG cells | HEK293-CNG parental cells, cAMP membrane potential fluorescence; normalised: DMSO wells 0%, forskolin wells 100% | shares compounds with GalR3 antag | AID 652268 | 1,600 compounds, 10% hits | activation, % at 3 µM; in the data active = activation above about 1.3%
The depositor's hits bear a star; x = not tested or not shown. The list is not random: actives were taken first. Their share in the collection is about 1.5%.

SMILES	697 NFkB inh	NR2E3 ag-1	Jurkat NFkB inh	NR2E3 ag-2	JMJD2C inh	GalR3 antag	NR2E3 ag conf	VP16 counter	GalR3 antag conf	HEK-CNG parental
CC(O)CC(=O)OC[C@]12CC[C@H]3[C@@](C)(CC[C@H]4C(C)(C)CCC[C@]34C)[C@@H]1CC(C1=CC(=O)OC1O)O2 (some centres not stated)	x	x	x	67	x	23*	66	24	22*	1
CCNc1nc2c(c(=O)n(C)c(=O)n2C)n1Cc1ccc(Cl)cc1	1	0	28	57	-29	22*	78*	56	71*	0
Cc1ccc(C(=O)N2CC(=O)NC(=O)C2)cc1	1	-3	-4	7	5	-7	x	x	x	x
CSc1ccccc1OCc1cc(C(=O)N2CCC(c3ccncc3)CC2)no1	-33	2	17	101*	5	75*	93*	79*	94*	0
Cc1ccc(-n2c(C)cc(C(=O)COc3cccnc3[N+](=O)[O-])c2C)cc1	-11	-2	37	68	-4	-7	29	50	x	x
CN(C)S(=O)(=O)N1CCC(Oc2cccc(C(=O)NC3CCCCCC3)c2)CC1	-13	-3	18	91*	-3	29*	60	54	100*	0
O=C(CCN1C(=O)c2cccc3cccc(c23)C1=O)NCc1ccco1	-2	3	-10	-12	-6	-6	x	x	x	x
CCc1ccc(NC(=S)N(CCCN2CCOCC2)Cc2ccco2)cc1	15	-2	-10	66	2	0	-7	-11	x	x
CN1OC[C@@H]2CN(Cc3cc(Cl)cc(Cl)c3)[C@H](c3cccc(-c4ccccc4)c3)C[C@@H]21	x	x	x	-3	x	-6	x	x	x	x
O=C(C1CC1)N1CCc2cc(S(=O)(=O)NCCC3=CCCCC3)ccc21	-16	-1	-3	59	-4	-1	57	47	x	x
O=S(=O)(c1ccc(Cl)cc1)N1CCN(S(=O)(=O)N2CCCCCC2)CC1	3	2	2	-28	-22	16*	x	x	3	0
COc1ccc(CCNC(=O)c2cc(-c3cccs3)on2)cc1OC	-12	-2	-31	-21	-2	x	x	x	x	x
O=C(c1cccc(S(=O)(=O)N2CCN(c3ccc(F)cc3)CC2)c1)N1CCCC(C(F)(F)F)C1 (configuration not stated)	-8	-4	34	89*	-1	99*	97*	82*	95*	-1
CCCOc1ccc(Br)cc1CSC(=N)N	-24	-1	27	51	-3	50*	46	49	95*	5.8*
O=C(Nc1ccc(Br)c2ccccc12)c1ccc2ccccc2c1O	x	38*	x	107*	-10	78*	99*	79*	90*	0
C[n+]1c2n(c3ccccc31)N=C(c1ccc(Cl)cc1)CS2	-16	0	9	-20	-2	-4	x	x	x	x
Cc1cc(C(=O)CSc2nc3ccccc3[nH]2)c(C)n1CC1CCCO1 (configuration not stated)	-176	-2	-77	84*	-10	110*	87*	51	5	0
N#CC(C#N)=C(Nc1ccc(F)cc1)SCc1cccc(F)c1	14	-1	6	81*	-2	91*	89*	88*	35*	0
CC(C)c1ccc(-c2cc(C(=O)N3CCOCC3)c3cc(Br)ccc3n2)cc1	-105	4	-9	-42	-3	4	x	x	x	x
N#C/C(=C\c1ccc(Sc2nc3ccccc3[nH]2)o1)c1ccccc1	-23	-2	12	73*	4	-4	82*	56	x	x
COc1cc(OC)c2c(-c3cccc(-c4ccc(O)cc4)c3)cc(=O)oc2c1	-16	x	x	39	x	-5	x	x	x	x
CC1(c2nnc(-c3cccc(Cl)c3)o2)CC(c2ccc(OC(F)(F)F)cc2)=NO1 (configuration not stated)	16	0	17	27	4	1	x	x	x	x
COc1cc(/C=C2\CCn3c2nc2cc(C(=O)O)ccc2c3=O)ccc1OC(F)F	-13	7	-29	-35	14	-2	x	x	x	x
COc1ccc(-c2coc3c(C(=O)NCc4ccc(OC)c(OC)c4)cccc23)c(C)c1	x	x	x	91*	x	89*	95*	82*	104*	0
O=C(c1ccccc1)c1ccc(Cn2cc(-c3ccccc3)nn2)cc1	-26	-3	-2	64	5	25*	84*	64	56*	0
SMILES	697 NFkB inh	NR2E3 ag-1	Jurkat NFkB inh	NR2E3 ag-2	JMJD2C inh	GalR3 antag	NR2E3 ag conf	VP16 counter	GalR3 antag conf	HEK-CNG parental
CCc1cc(=O)[nH]c(SCC(=O)NCC2CCCO2)n1 (configuration not stated)	11	0	5	-15	1	0	x	x	x	x
O=C(NS(=O)(=O)N1CCCC1)C1=C(N2CCCC2)COC1=O	-12	3	-7	-54	2	x	x	x	0	0
CC(=O)N1CCN(C(=O)c2ccc(Cl)c(S(=O)(=O)N3CC(C)OC(C)C3)c2)CC1 (configuration not stated)	6	x	12	49	-3	-1	0	4	x	x
COc1ccc(NS(=O)(=O)c2ccc(N3CCCCC3)c(N)c2)cc1	1	1	41	92*	6	82*	95*	86*	105*	-1
Cc1ccc(NC(=O)c2sc3ncn(CC(=O)N4CCN(c5ccccn5)CC4)c(=O)c3c2C)cc1F	-15	-1	13	76*	-4	-1	14	35	x	x
NC(=O)C(c1ccc(Cl)cc1)c1ccc(Sc2ccc(Cl)cc2)nn1 (configuration not stated)	-5	6	11	65	-1	-8	87*	71	x	x
COc1cc(C2C(C(=O)c3ccco3)=C(O)C(=O)N2Cc2ccccc2)ccc1O (configuration not stated)	8	5	6	-21	0	-10	x	x	x	x
CC1CN(C(=O)Nc2cccc(C(F)(F)F)c2)CC(C)O1 (configuration not stated)	17	-2	-4	6	-16	x	x	x	3	0
COc1ccc(CNC(=O)c2sc(=O)n(Cc3ccc(-c4ccccc4)cc3)c2C)cc1OC	x	x	x	60	x	26*	72*	61	16*	-1

Compound activity (PubChem BioAssay)
